The text below walks through data of ChEMBL document CHEMBL3870337, “Development of a triazole class of highly potent Porcn inhibitors” (Bioorg Med Chem Lett, 2016).

Calls of active or inactive are those of the source. No cut-off for these calls is given here.

Tested on in one data set: not listed separately
Put plainly: Stability in mouse plasma at 2 uM in presence of NADPH by LC-MS/MS analysis.
Conditions: not given
Regarding `O=C(Cn1nnc(-c2ccncc2)c1-c1ccccc1)Nc1ccc(-c2ccccc2)cn1`, the half-life – broadly, how long it takes for the measured level to halve – at 2 µM is above 4 h.

For another data set, the target named is T1, Protein-serine O-palmitoleoyltransferase porcupine (Homo sapiens) (UniProt Q9H237).
T1 sequence (whole entry): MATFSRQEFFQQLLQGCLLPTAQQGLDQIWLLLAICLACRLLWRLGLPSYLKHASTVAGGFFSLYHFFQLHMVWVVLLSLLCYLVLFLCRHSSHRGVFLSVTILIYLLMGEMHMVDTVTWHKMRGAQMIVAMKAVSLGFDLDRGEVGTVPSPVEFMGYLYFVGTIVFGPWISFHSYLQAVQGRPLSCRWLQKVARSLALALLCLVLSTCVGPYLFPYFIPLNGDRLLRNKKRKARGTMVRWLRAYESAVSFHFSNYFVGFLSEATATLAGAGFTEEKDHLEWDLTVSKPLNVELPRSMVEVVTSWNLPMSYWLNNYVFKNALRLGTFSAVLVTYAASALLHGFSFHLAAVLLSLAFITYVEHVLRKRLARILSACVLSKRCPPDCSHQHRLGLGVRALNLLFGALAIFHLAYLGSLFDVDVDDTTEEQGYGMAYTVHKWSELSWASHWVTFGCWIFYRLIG
Put plainly: Inhibition of porcupine-mediated phosphorylation of dishevelled 2/3 in human HeLa cells at 1 uM after 24 hrs by Western blot analysis. The format is cell-based.
Conditions: not given
The method, boiled down:
(§1)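 HeLa cells, which have high cell-autonomous Wnt signalling, were treated for 24 h with compound, the LGK974 reference or DMSO vehicle. Cell lysates were then analysed by Western blot for phosphorylation of LRP6 and of Dvl2/3, used as biochemical markers of Wnt pathway activity.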
For orientation: Immunoblotting shows a protein as a band on a membrane.
As for `O=C(Cn1nnc(-c2ccncc2)c1-c1ccccc1)Nc1ccc(-c2ccccc2)cn1`, the inhibition entry is “Active”.

Tested on in another data set: not listed separately
Put plainly: Half life in mouse plasma at 2 uM in presence of NADPH by LC-MS/MS analysis. Format: ADME, cell-free.
Conditions: not given
Turning to `O=C(CSc1nnc(-c2ccncc2)n1-c1ccccc1)Nc1ccc(-c2cccnc2)cc1`, the t1/2 was below 0.083 h. Regarding `O=C(Cn1nnc(-c2ccncc2)c1-c1ccccc1)Nc1ccc(-c2ccccc2)cn1`, the t1/2 amounted to 2.17 h. Regarding `O=C(Cn1cc(-c2ccncc2)nn1)Nc1ccc(-c2ccccc2)cn1`, the t1/2 came to 1.67 h.

Another data set deals with T2, Protein-serine O-palmitoleoyltransferase porcupine (Mus musculus, UniProt Q9JJJ7).
T2 sequence (Q9JJJ7 whole entry): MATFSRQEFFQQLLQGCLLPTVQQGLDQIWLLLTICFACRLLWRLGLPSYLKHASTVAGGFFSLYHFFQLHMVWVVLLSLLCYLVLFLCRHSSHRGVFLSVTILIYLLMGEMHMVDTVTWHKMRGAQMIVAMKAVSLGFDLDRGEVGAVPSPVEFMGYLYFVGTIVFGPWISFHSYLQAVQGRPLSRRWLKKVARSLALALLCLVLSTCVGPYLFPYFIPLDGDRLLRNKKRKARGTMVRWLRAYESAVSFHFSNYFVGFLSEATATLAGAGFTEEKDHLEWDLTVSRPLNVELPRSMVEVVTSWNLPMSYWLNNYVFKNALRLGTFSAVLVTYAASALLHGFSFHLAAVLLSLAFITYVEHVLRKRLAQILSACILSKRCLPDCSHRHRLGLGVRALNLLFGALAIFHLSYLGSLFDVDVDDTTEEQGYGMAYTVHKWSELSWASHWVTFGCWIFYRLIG
As to the kind of experiment: Inhibition of porcupine-mediated Wnt signaling in mouse L-cells after 24 hrs by springerImage-Topflash reporter assay.
Conditions: not given
On the technique in general: In a reporter assay the amount or activity of a reporter protein is the signal.
On to `O=C(Cn1nnc(-c2ccncc2)c1-c1ccccc1)Nc1ccc(N2CCCCC2)cc1`, for which the EC50 – broadly, the concentration at which the effect is half-maximal – turned out to be 8 nM. As for `N#Cc1ccc(-c2c(-c3ccncc3)nnn2CC(=O)Nc2ccc(-c3ccccc3)cn2)cc1`, the EC50 stood at 0.48 nM. For `O=C(Cn1nnc(-c2ccccc2)c1-c1ccccc1)Nc1ccc(-c2ccccc2)cn1`, the EC50 is 400 nM. The molecule `O=C(Cn1nnc(-c2ccncc2)c1-c1ccccc1)Nc1ccc(-c2ccco2)cn1` yielded an EC50 of 0.4 nM. The same measure, in the same setting: the figure for `CCC(C(=O)Nc1ccc(-c2ccccc2)cn1)n1nnc(-c2ccncc2)c1-c1ccccc1` (stereo unspecified) is 12 nM.

For `O=C(Cn1nnc(-c2ccncc2)c1-c1cccc2ccccc12)Nc1ccc(-c2ccccc2)cn1`, the EC50 was 6.5 nM. For the molecule `COc1ccc(-c2nnn(CC(=O)Nc3ccc(-c4ccccc4)cn3)c2-c2ccccc2)cc1`, the EC50 stood at 18 nM.

Consider `Cc1ccccc1-c1c(-c2ccncc2)nnn1CC(=O)Nc1ccc(-c2ccccc2)cn1`, for which the EC50 was found to be 40 nM. Same read-out and setting: the figure for `O=C(Cn1nnc(-c2ccncc2)c1-c1ccccc1)Nc1ncc(-c2ccccc2)cn1` is 8 nM; for `O=C(Cn1nnc(-c2ccncc2)c1-c1ccccc1)Nc1ccc(-c2cccnc2)cc1` it is 200 nM. In the case of `O=C(Cn1nnc(-c2ccncc2)c1-c1ccc(F)cc1)Nc1ccc(-c2ccccc2)cn1`, the EC50 was found to be 0.2 nM. In turn, `O=C(Cn1cc(-c2ccccn2)nn1)Nc1ccc(-c2ccccc2)cn1` registered a 50% effective concentration (EC50) above 5000 nM. `O=C(Cn1nnc(-c2ccncc2)c1-c1ccccc1)Nc1ccc(-c2ccncc2)cc1` came in with a half-maximal effective concentration (EC50) of 7 nM. Turning to `Cc1cccc(-c2c(-c3ccncc3)nnn2CC(=O)Nc2ccc(-c3ccccc3)cn2)c1`, the midpoint of the response, the EC50, lay at 0.4 nM. For the molecule `O=C(Cn1nnc(-c2ccncc2)c1-c1ccc(C(F)(F)F)cc1)Nc1ccc(-c2ccccc2)cn1`, a half-maximal effect (EC50) was put at 0.3 nM. `O=C(Cn1nnc(-c2ccncc2)c1-c1ccccc1)Nc1ncc(-c2ccccc2)s1` came in with a half-maximal effective concentration (EC50) of 80000 nM.

`O=C(Cn1nnc(-c2ccncc2)c1-c1ccccc1)Nc1ccc(N2CCCCC2)cn1` came in with an EC50 above 1000 nM. Consider `O=C(Cn1nnc(-c2ccccc2C(F)(F)F)c1-c1ccccc1)Nc1ccc(-c2ccccc2)cn1`, for which a half-maximal effect (EC50) was put at 500 nM. Molecule `O=C(Cn1nnc(-c2ccncc2)c1-c1ccccc1)Nc1cccc(-c2ccccc2)c1` displayed an EC50 of 270 nM.

Regarding `O=C(Cn1nnc(-c2ccncc2)c1-c1ccccc1)Nc1ccc(-c2ccccc2)cn1`, a half-maximal effect (EC50) was put at 0.08 nM. `O=C(Cn1nnc(-c2cccnc2)c1-c1ccccc1)Nc1ccc(-c2ccccc2)cn1` displayed an EC50 of 5 nM. `CCOC(=O)c1ccc(-c2c(-c3ccncc3)nnn2CC(=O)Nc2ccc(-c3ccccc3)cn2)cc1` displayed an EC50 of 0.7 nM. In turn, `O=C(Cn1nnc(-c2ccncc2)c1-c1ccccc1)Nc1ccc(-c2ccccc2)nc1` displayed an EC50 of 0.2 nM. The same measure, in the same setting: the same measure for `O=C(Cn1nnc(-c2ccncc2)c1-c1ccccc1)Nc1ccc(-c2cncnc2)cn1`: 1.8 nM; for `O=C(Cn1cc(-c2ccncc2)nn1)Nc1ccc(-c2ccccc2)cn1`: 9 nM; for `O=C(Cn1nnc(-c2ccnc(C(F)(F)F)c2)c1-c1ccccc1)Nc1ccc(-c2ccccc2)cn1`: 0.6 nM.

With `O=C(Cn1cc(-c2ccccc2)nn1)Nc1ccc(-c2ccccc2)cn1`, the concentration for a half-maximal effect (EC50) is above 5000 nM. Still for that read-out and setting: the same measure for `O=C(Cn1nnc(-c2ccncc2)c1-c1ccccc1)Nc1ccc(-c2cccnc2)cn1`: above 1000 nM; for `Cc1cc(-c2nnn(CC(=O)Nc3ccc(-c4ccccc4)cn3)c2-c2ccccc2)ccn1`: 0.14 nM. The molecule `COc1ccccc1-c1c(-c2ccncc2)nnn1CC(=O)Nc1ccc(-c2ccccc2)cn1` came in with an EC50 of 9 nM. Take `O=C(Cn1cc(-c2cccnc2)nn1)Nc1ccc(-c2ccccc2)cn1`: the midpoint of the response, the EC50, lay at 100 nM. Molecule `O=C(Cn1nnc(-c2ccncc2)c1-c1ccccc1)Nc1ccc(-c2ccccn2)cc1` gave an EC50 of 1.8 nM. Turning to `O=C(Cn1nnc(-c2ccncc2)c1-c1ccccc1)Nc1ccc(-c2ccsc2)cn1`, the response was half-maximal at 0.65 nM (EC50).

`O=C(Cn1nnc(-c2ccncc2)c1-c1ccccc1)Nc1ccc(-c2ccoc2)cn1` showed an EC50 of 0.6 nM.

On to `O=C(Cn1nnc(-c2ccccn2)c1-c1ccccc1)Nc1ccc(-c2ccccc2)cn1`, for which the midpoint of the response, the EC50, lay at 2500 nM.

`COc1ccc(-c2c(-c3ccncc3)nnn2CC(=O)Nc2ccc(-c3ccccc3)cn2)cc1` had a 50% effective concentration (EC50) of 0.18 nM.

In turn, `CC(C(=O)Nc1ccc(-c2ccccc2)cn1)n1nnc(-c2ccncc2)c1-c1ccccc1` (stereo unspecified) registered an EC50 of 3 nM. The same measure, in the same setting: the same measure for `O=C(Cn1nnc(-c2ccnc(F)c2)c1-c1ccccc1)Nc1ccc(-c2ccccc2)cn1`: 0.13 nM.

For another data set, the target named is T1, Protein-serine O-palmitoleoyltransferase porcupine (Homo sapiens). Put plainly: Inhibition of porcupine-mediated phosphorylation of LRP6 in human HeLa cells at 1 uM after 24 hrs by Western blot analysis. The format is cell-based.
Conditions: not given
A digest of the protocol: as §1
For the molecule `O=C(Cn1nnc(-c2ccncc2)c1-c1ccccc1)Nc1ccc(-c2ccccc2)cn1`, the inhibition result is “Active”.

Tested on in a further data set: not listed separately
As to the kind of experiment: Half life in ICR/CD-1 mouse liver S9 fraction at 2 uM in presence of NADPH by LC-MS/MS analysis. Particulars: s9, 2 µM. The format is ADME, subcellular.
For the molecule `O=C(CSc1nnc(-c2ccncc2)n1-c1ccccc1)Nc1ccc(-c2cccnc2)cc1`, the t1/2 came to 0.25 h. Same read-out and setting: the figure for `O=C(Cn1cc(-c2ccncc2)nn1)Nc1ccc(-c2ccccc2)cn1` is 3.33 h.
